Common to all, as to format: functional
Test [1] has as its system Plasmodium berghei. As to the kind of experiment: Antiparasitic activity against Plasmodium berghei infected in mice (Mus musculus) assessed as reduction of parasitaemia at 50 mg/kg, intraperitoneally administered 4, 24, 48, 72 hrs post infection measured 24 hrs of last treatment on day 4 relative to control. Further details: scale not given: the % may be the effect or the level left. To be noted: route intraperitoneal. The method, boiled down: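 Compounds formulated in DMSO/water and given i.p. at 50 mg/kg, 4 doses, to P. berghei-infected mice. Parasitaemia measured by FACS on day 4 post infection, 24 h after the last dose. Activity is the difference in mean % parasitaemia between control (n = 5 mice) and treated groups, as % of control. Mean survival time was also recorded.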

In test [2] the test system is Mycolicibacterium smegmatis. As to the kind of experiment: Antitubercular activity against Mycobacterium smegmatis mc2 155. To be noted: str. MC2 155.
For test [3], the system named is Mycobacterium tuberculosis. As to the kind of experiment: Antitubercular activity against Mycobacterium tuberculosis H37Rv.
The test system of test [4] is Corynebacterium glutamicum. As to the kind of experiment: Antitubercular activity against Corynebacterium glutamicum ATCC 13032. The procedure, abridged: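 Grown in 7H9 medium; susceptibility determined by resazurin reduction. MIC99 is the lowest drug concentration preventing growth of 99% of cells.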
Test [5] deals with Plasmodium berghei. As to the kind of experiment: Antiparasitic activity against Plasmodium berghei infected in mice (Mus musculus) assessed as survival days at 50 mg/kg, intraperitoneally administered 4, 24, 48, 72 hrs post infection. The following applies: route intraperitoneal. The method, boiled down:
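Infected mice received the compounds formulated in DMSO/water, given i.p. as 4 × 50 mg/kg. Parasitaemia was measured by FACS on day 4 post infection, 24 h after the last treatment. Activity was taken as the reduction in mean % parasitaemia versus the untreated control group (n = 5 mice). Mean survival time in days was recorded.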

SMILES strings stand for the structures.

Results on four molecules are retold here after ChEMBL document CHEMBL1157552, “Antimalarial and antitubercular nostocarboline and eudistomin derivatives: synthesis, in vitro and in vivo biological evaluation” (Bioorg Med Chem, 2010).

With `Clc1ccc2[nH]c3c[n+](Cc4ccc(-c5ccc(C[n+]6ccc7c(c6)[nH]c6ccc(Cl)cc67)cc5)cc4)ccc3c2c1.[Cl-].[Cl-]`, the Activity in test [1] was 0%. The MIC99 in test [2] was 152 µM; in test [3], greater than 15 µM; in test [4], greater than 15 µM.

With `Clc1ccc2[nH]c3c[n+](CCOCC[n+]4ccc5c(c4)[nH]c4ccc(Cl)cc45)ccc3c2c1.[Cl-].[Cl-]`, the Activity in test [1] came out at 2.6%. The MIC99 is 46 µM in test [2], 18 µM in test [3] and 9 µM in test [4].

`Clc1ccc2[nH]c3c[n+](CCCCCC[n+]4ccc5c(c4)[nH]c4ccc(Cl)cc45)ccc3c2c1.[Br-].[Br-]`: the Activity in test [1] was determined as 0%. For the same molecule, the MIC99 worked out at 20 µM in test [2], 8 µM in test [3] and 8 µM in test [4].

For the molecule `C[n+]1ccc2c(c1)[nH]c1ccc(Cl)cc12.[I-]` [NOSTOCARBOLINE], in test [1], the Activity was determined as 49.6%. Also, the MIC99 in test [2] is 290 µM; in test [3], greater than 29 µM; in test [4], greater than 29 µM. Besides, the Survival in test [5] came out at 7.3 days.
